Measured values reported in ChEMBL document CHEMBL2086318, “Synthesis and in vitro antimycobacterial activity of 2-methoxybenzanilides and their thioxo analogues” (Eur J Med Chem, 2012).
Converted amounts (≈) assume the structure as drawn.

Tests used:
Type in all cases: functional
[1] = system: Mycobacterium tuberculosis; experiment: Antimycobacterial activity against Mycobacterium tuberculosis My 331/88 after 14 days by micromethod; conditions: My 331/88, 336 h
Summary of the method: (§1)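 MIC by micromethod at 37 °C, read after 14 and 21 days. Inocula were M. tuberculosis My 331/88 at 10^-3 dilution and M. avium My 330/88 at 10^-5 dilution. Compounds added in DMSO across 1000, 500, 250, 125, 62.5, 32, 16, 8, 4, 2, 1 and 0.5; isoniazid standard in sterile water. MIC taken as the lowest concentration inhibiting growth.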

[2] = system: Mycobacterium tuberculosis; experiment: Antimycobacterial activity against Mycobacterium tuberculosis My 331/88 after 21 days by micromethod; conditions: My 331/88, 504 h; summary of the method: as §1
[3] = system: Mycobacterium avium; experiment: Antimycobacterial activity against Mycobacterium avium My 330/88 after 14 days by micromethod; conditions: My 330/88, 336 h
[4] = system: Mycobacterium avium; experiment: Antimycobacterial activity against Mycobacterium avium My 330/88 after 21 days by micromethod; conditions: My 330/88, 504 h
[5] = system: Mycobacterium kansasii; experiment: Antimycobacterial activity against Mycobacterium kansasii My 235/80 after 7 days by micromethod; conditions: My 235/80, 168 h
[6] = system: Mycobacterium kansasii; experiment: Antimycobacterial activity against Mycobacterium kansasii My 235/80 after 14 days by micromethod; conditions: My 235/80, 336 h
[7] = system: Mycobacterium kansasii; experiment: Antimycobacterial activity against Mycobacterium kansasii My 235/80 after 21 days by micromethod; conditions: My 235/80, 504 h
[8] = system: Mycobacterium kansasii; experiment: Antimycobacterial activity against Mycobacterium kansasii My 6509/96 clinical isolate after 7 days by micromethod; conditions: My 6509/96, 168 h
[9] = system: Mycobacterium kansasii; experiment: Antimycobacterial activity against Mycobacterium kansasii My 6509/96 clinical isolate after 14 days by micromethod; conditions: My 6509/96, 336 h
[10] = system: Mycobacterium kansasii; experiment: Antimycobacterial activity against Mycobacterium kansasii My 6509/96 clinical isolate after 21 days by micromethod; conditions: My 6509/96, 504 h

| Structure (SMILES) | MIC [1] | MIC [2] | MIC [3] | MIC [4] | MIC [5] | MIC [6] | MIC [7] | MIC [8] | MIC [9] | MIC [10] |
| --- | --- | --- | --- | --- | --- | --- | --- | --- | --- | --- |
| COc1ccc(Cl)cc1C(=O)Nc1cccc(Cl)c1 | 250 µM (≈ 74 µg/mL) | 250 µM (≈ 74 µg/mL) | 250 µM (≈ 74 µg/mL) | 250 µM (≈ 74 µg/mL) | 62.5 µM (≈ 18.5 µg/mL) | 250 µM (≈ 74 µg/mL) | 250 µM (≈ 74 µg/mL) | 125 µM (≈ 37 µg/mL) | 250 µM (≈ 74 µg/mL) | 250 µM (≈ 74 µg/mL) |
| O=C(Nc1cccc([N+](=O)[O-])c1)c1ccc(Cl)cc1O | 8 µM (≈ 2.34 µg/mL) | 8 µM (≈ 2.34 µg/mL) | 16 µM (≈ 4.68 µg/mL) | 16 µM (≈ 4.68 µg/mL) |  | 16 µM (≈ 4.68 µg/mL) | 16 µM (≈ 4.68 µg/mL) |  |  |  |
| O=C(Nc1ccc([N+](=O)[O-])cc1)c1cc(Cl)ccc1O | 4 µM (≈ 1.17 µg/mL) | 8 µM (≈ 2.34 µg/mL) | 8 µM (≈ 2.34 µg/mL) | 8 µM (≈ 2.34 µg/mL) |  | 4 µM (≈ 1.17 µg/mL) | 4 µM (≈ 1.17 µg/mL) |  |  |  |
| O=C(Nc1ccc(Cl)cc1)c1cc(Cl)ccc1O | 4 µM (≈ 1.13 µg/mL) | 4 µM (≈ 1.13 µg/mL) | 8 µM (≈ 2.26 µg/mL) | 8 µM (≈ 2.26 µg/mL) |  | 8 µM (≈ 2.26 µg/mL) | 8 µM (≈ 2.26 µg/mL) |  |  |  |
| COc1ccc(Cl)cc1C(=O)Nc1ccc(C(F)(F)F)cc1 | 250 µM (≈ 82.4 µg/mL) | 250 µM (≈ 82.4 µg/mL) | 250 µM (≈ 82.4 µg/mL) | 250 µM (≈ 82.4 µg/mL) | 125 µM (≈ 41.2 µg/mL) | 500 µM (≈ 165 µg/mL) | 500 µM (≈ 165 µg/mL) | 62.5 µM (≈ 20.6 µg/mL) | 250 µM (≈ 82.4 µg/mL) | 250 µM (≈ 82.4 µg/mL) |
| O=C(Nc1cccc(Cl)c1)c1cc(Cl)ccc1O | 4 µM (≈ 1.13 µg/mL) | 8 µM (≈ 2.26 µg/mL) | 8 µM (≈ 2.26 µg/mL) | 16 µM (≈ 4.51 µg/mL) |  | 4 µM (≈ 1.13 µg/mL) | 8 µM (≈ 2.26 µg/mL) |  |  |  |
| COc1cc(Cl)ccc1C(=S)Nc1ccc([N+](=O)[O-])cc1 | 8 µM (≈ 2.58 µg/mL) | 32 µM (≈ 10.3 µg/mL) | 16 µM (≈ 5.16 µg/mL) | 16 µM (≈ 5.16 µg/mL) | 16 µM (≈ 5.16 µg/mL) | 32 µM (≈ 10.3 µg/mL) | 32 µM (≈ 10.3 µg/mL) | 16 µM (≈ 5.16 µg/mL) | 16 µM (≈ 5.16 µg/mL) | 32 µM (≈ 10.3 µg/mL) |
| COc1ccc(Cl)cc1C(=S)Nc1cccc([N+](=O)[O-])c1 | 250 µM (≈ 80.7 µg/mL) | 250 µM (≈ 80.7 µg/mL) | 250 µM (≈ 80.7 µg/mL) | 250 µM (≈ 80.7 µg/mL) | 62.5 µM (≈ 20.2 µg/mL) | 250 µM (≈ 80.7 µg/mL) | 250 µM (≈ 80.7 µg/mL) | 62.5 µM (≈ 20.2 µg/mL) | 250 µM (≈ 80.7 µg/mL) | 250 µM (≈ 80.7 µg/mL) |
| O=C(Nc1ccc(C(F)(F)F)cc1)c1cc(Cl)ccc1O | 2 µM (≈ 0.631 µg/mL) | 2 µM (≈ 0.631 µg/mL) | 8 µM (≈ 2.53 µg/mL) | 8 µM (≈ 2.53 µg/mL) |  | 1 µM (≈ 0.316 µg/mL) | 1 µM (≈ 0.316 µg/mL) |  |  |  |
| COc1ccc(Cl)cc1C(=S)Nc1cccc(Cl)c1 | 16 µM (≈ 5 µg/mL) | 16 µM (≈ 5 µg/mL) | 32 µM (≈ 9.99 µg/mL) | 32 µM (≈ 9.99 µg/mL) | 8 µM (≈ 2.5 µg/mL) | 16 µM (≈ 5 µg/mL) | 16 µM (≈ 5 µg/mL) | 16 µM (≈ 5 µg/mL) | 16 µM (≈ 5 µg/mL) | 32 µM (≈ 9.99 µg/mL) |
| COc1cc(Cl)ccc1C(=O)Nc1cccc([N+](=O)[O-])c1 | 125 µM (≈ 38.3 µg/mL) | 125 µM (≈ 38.3 µg/mL) | 125 µM (≈ 38.3 µg/mL) | 125 µM (≈ 38.3 µg/mL) | 125 µM (≈ 38.3 µg/mL) | 250 µM (≈ 76.7 µg/mL) | 250 µM (≈ 76.7 µg/mL) | 125 µM (≈ 38.3 µg/mL) | 125 µM (≈ 38.3 µg/mL) | 125 µM (≈ 38.3 µg/mL) |
| O=C(Nc1ccc(C(F)(F)F)cc1)c1ccc(Cl)cc1O | 4 µM (≈ 1.26 µg/mL) | 4 µM (≈ 1.26 µg/mL) | 8 µM (≈ 2.53 µg/mL) | 8 µM (≈ 2.53 µg/mL) |  | 4 µM (≈ 1.26 µg/mL) | 4 µM (≈ 1.26 µg/mL) |  |  |  |
| COc1ccc(Cl)cc1C(=O)Nc1cccc(C(F)(F)F)c1 | 4 µM (≈ 1.32 µg/mL) | 16 µM (≈ 5.28 µg/mL) | 125 µM (≈ 41.2 µg/mL) | 125 µM (≈ 41.2 µg/mL) | 4 µM (≈ 1.32 µg/mL) | 4 µM (≈ 1.32 µg/mL) | 16 µM (≈ 5.28 µg/mL) | 4 µM (≈ 1.32 µg/mL) | 4 µM (≈ 1.32 µg/mL) | 16 µM (≈ 5.28 µg/mL) |
| COc1ccc(Cl)cc1C(=O)Nc1ccc([N+](=O)[O-])cc1 | 125 µM (≈ 38.3 µg/mL) | 125 µM (≈ 38.3 µg/mL) | 125 µM (≈ 38.3 µg/mL) | 125 µM (≈ 38.3 µg/mL) | 125 µM (≈ 38.3 µg/mL) | 125 µM (≈ 38.3 µg/mL) | 125 µM (≈ 38.3 µg/mL) | 125 µM (≈ 38.3 µg/mL) | 125 µM (≈ 38.3 µg/mL) | 125 µM (≈ 38.3 µg/mL) |
| COc1ccc(Cl)cc1C(=S)Nc1ccc(Cl)c(Cl)c1 | 8 µM (≈ 2.77 µg/mL) | 8 µM (≈ 2.77 µg/mL) | 32 µM (≈ 11.1 µg/mL) | 62.5 µM (≈ 21.7 µg/mL) | 32 µM (≈ 11.1 µg/mL) | 62.5 µM (≈ 21.7 µg/mL) | 62.5 µM (≈ 21.7 µg/mL) | 62.5 µM (≈ 21.7 µg/mL) | 125 µM (≈ 43.3 µg/mL) | 125 µM (≈ 43.3 µg/mL) |
| O=C(Nc1ccc(Cl)c(Cl)c1)c1cc(Cl)ccc1O | 4 µM (≈ 1.27 µg/mL) | 8 µM (≈ 2.53 µg/mL) | 16 µM (≈ 5.07 µg/mL) | 16 µM (≈ 5.07 µg/mL) |  | 4 µM (≈ 1.27 µg/mL) | 4 µM (≈ 1.27 µg/mL) |  |  |  |
| O=C(Nc1ccc(Br)cc1)c1ccc(Cl)cc1O | 4 µM (≈ 1.31 µg/mL) | 4 µM (≈ 1.31 µg/mL) | 16 µM (≈ 5.23 µg/mL) | 16 µM (≈ 5.23 µg/mL) |  | 4 µM (≈ 1.31 µg/mL) | 4 µM (≈ 1.31 µg/mL) |  |  |  |
| O=C(Nc1cccc(Cl)c1)c1ccc(Cl)cc1O | 4 µM (≈ 1.13 µg/mL) | 4 µM (≈ 1.13 µg/mL) | 16 µM (≈ 4.51 µg/mL) | 16 µM (≈ 4.51 µg/mL) |  | 4 µM (≈ 1.13 µg/mL) | 8 µM (≈ 2.26 µg/mL) |  |  |  |
